Entries after “also recorded” stand apart in the source; their conditions may differ.
Key:
[1] = target: Syk-EGFP (Mus musculus, UniProt P48025); assay: In vitro kinase assay, immobilized Syk-EGFP, ELISA-based fluorescence detection; assay type: biochemical; conditions: for rate of phosphorylation compared with other substrates: Syk-EGFP 6 nM, each substrate 4 μM, 5 mM MnCl2, HEPES pH 7.2 (Fig. 2b)
Summary of the method: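 Syk-EGFP immunoprecipitated from lysates of DT40 chicken B cells on anti-GFP beads. Bead-bound kinase (6 nM in the 4 μM substrate comparison) was mixed with peptide (4 μM, or a concentration range) in 500 μM ATP, 5 mM MnCl2, HEPES pH 7.2. Timed aliquots were EDTA-quenched. Neutravidin-captured peptide was probed with 4G10 anti-phosphotyrosine and HRP secondary, then read by Amplex Red (ex 532/em 590 nm). Initial velocities were fitted to a sigmoidal curve; three replicates.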

[2] = test system: peripheral T-cell lymphoma cells; conditions: cells with elevated Syk Y525/Y526 phosphorylation; ref [8]; cited from earlier work
[3] = test system: kinases; conditions: binding affinity for kinases; ref [30]; cited from earlier work
[4] = test system: acute myelogenous leukemia; conditions: ref [34]; cited from earlier work
[5] = test system: non-Hodgkins lymphomas; conditions: ongoing trial, very small cohort; ref [29]; cited from earlier work
[6] = test system: rheumatoid arthritis; conditions: vs placebo; ref [32]; cited from earlier work
[7] = target: T1, Syk (Homo sapiens, UniProt P43405); assay: Western blot of Syk tyrosine phosphorylation in inhibitor-treated DG75 cells; assay type: cell-based; conditions: anti-IgM 5 μg/mL + H2O2 1 mM
[8] = test system: Syk Y525/526; assay: Western blot of Syk Y525/526 phosphorylation in primary splenic B cells; assay type: cell-based; conditions: mouse primary splenic B cells, anti-IgM F(ab′)2
Summary of the method: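 Mouse splenic B cells enriched by panning, at 5 × 10^6 cells/mL, pre-treated with tyrosine kinase inhibitor or DMSO vehicle. SAStide biosensor peptide (25 μM) added 15 min before anti-IgM F(ab′)2 (5 μg/mL); harvested 0, 5, 10, 15 min after. Immunoblot: 5% goat serum block 1 h; primary antibodies 1:1,000, 1 h at room temperature; HRP secondary, ECL detection.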

[9] = target: T1, Syk; conditions: cited from earlier work
[10] = test system: DG75 cells; assay: Cell toxicity in DG75 cells; assay type: cell-based; conditions: high concentrations, in the presence of BCR activation and oxidative stress; loss of tubulin and Syk immunoblot signal
[11] = test system: allergic rhinitis; conditions: delivered intranasally; ref [31]; cited from earlier work
[12] = 500 μM ATP, average of three replicate experiments
[13] = different enzyme preparation and ATP concentration from this paper, ref [13b]

Sequence of Syk-EGFP (P48025 whole entry): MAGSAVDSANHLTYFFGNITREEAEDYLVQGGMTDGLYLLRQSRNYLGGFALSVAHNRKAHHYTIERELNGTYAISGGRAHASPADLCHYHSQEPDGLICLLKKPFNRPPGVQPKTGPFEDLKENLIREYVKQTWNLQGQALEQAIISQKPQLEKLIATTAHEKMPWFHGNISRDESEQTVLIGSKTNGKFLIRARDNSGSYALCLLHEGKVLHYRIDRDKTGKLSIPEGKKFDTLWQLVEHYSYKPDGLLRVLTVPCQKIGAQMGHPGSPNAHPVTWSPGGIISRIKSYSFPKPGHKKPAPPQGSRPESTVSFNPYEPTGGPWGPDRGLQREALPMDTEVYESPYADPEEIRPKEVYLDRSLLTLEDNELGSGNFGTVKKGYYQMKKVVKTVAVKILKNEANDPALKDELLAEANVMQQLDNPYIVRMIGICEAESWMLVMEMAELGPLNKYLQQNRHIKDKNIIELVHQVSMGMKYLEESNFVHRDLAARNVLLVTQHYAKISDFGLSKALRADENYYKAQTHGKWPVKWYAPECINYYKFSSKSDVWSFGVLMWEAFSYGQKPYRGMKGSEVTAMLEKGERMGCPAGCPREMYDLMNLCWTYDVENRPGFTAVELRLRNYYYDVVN

Molecule: GGDEEDYEEPDEPGGKbGG [SAStide]
- Vmax ([1]; SAStide at a range of concentrations, immunoprecipitated Syk-EGFP, 500 μM ATP, 5 mM MnCl2, HEPES pH 7.2, sigmoidal fit, three replicate experiments): 11 ± 1 pmol/min
- rate of phosphorylation compared with other substrates [1, 12]: phosphorylated more rapidly than the previously reported Syktide sequence, but not as rapidly as the phage display-derived sequence; also recorded: phosphorylated more efficiently than the parent Syktide
- substrate inhibition ([1]; concentrations up to 100 μM, immunoprecipitated Syk-EGFP): no substrate inhibition at concentrations up to 100 μM
- Km ([1]; read-out: Khalf (substrate concentration at half of Vmax in a sigmoidal curve, analogous to Km), SAStide at a range of concentrations, immunoprecipitated Syk-EGFP, 500 μM ATP, 5 mM MnCl2, HEPES pH 7.2, sigmoidal fit, average of three replicate experiments): 86 ± 10 µM

Molecule: COc1cc(Nc2ncc(F)c(Nc3ccc4c(n3)NC(=O)C(C)(C)O4)n2)cc(OC)c1OC [R406]
- apoptosis and proliferation [2]: induces apoptosis and blocks proliferation
- kinase selectivity [3]: one of the least selective kinase inhibitors evaluated

Molecule: gemtuzumab ozogamicin: therapeutic antibody conjugated to a toxin
- response in relation to lower Syk expression [4]: lack of response

Molecule: COc1cc(Nc2ncc(F)c(Nc3ccc4c(n3)N(COP(=O)(O)O)C(=O)C(C)(C)O4)n2)cc(OC)c1OC [fostamatinib]
- response by lymphoma subtype [5]: slightly better response in chronic lymphocytic leukemia than the other types
- response rates [5]: response rates were low overall
- benefit in rheumatoid arthritis, patients receiving methotrexate [6]: significant benefit (over placebo)

Molecule: Cc1nc(Nc2ncc(C(=O)Nc3c(C)cccc3Cl)s2)cc(N2CCN(CCO)CC2)n1 [dasatinib]
- level of Syk tyrosine phosphorylation (Western blot) [7]: reduction in the level of Syk tyrosine phosphorylation
- Y525/526 phosphorylation in the presence of inhibitor (Western blot) [8]: Y525/526 remained phosphorylated

Molecule: GGEDPDYEWPSAGGKbGG [Phage]
- rate of phosphorylation compared with other substrates [1, 12]: more efficiently phosphorylated
- substrate inhibition at higher concentrations ([9]; phage display peptide, Syk, ref [13d]): greater than 20 μM

Molecule: GGEDDEYEEVGGKbGG [Syktide]
- Km [9, 13]: 3 µM
- kcat [9, 13]: 1.04 s⁻¹

Molecule: Oc1cc(O)cc(/C=C/c2ccc(O)c(O)c2)c1 [piceatannol, 3,4,3′,5′-tetrahydroxy-trans-stilbene]
- toxicity to DG75 cells [10]: toxic to DG75 cells
- level of Syk tyrosine phosphorylation (Western blot) [7]: reduction in the level of Syk tyrosine phosphorylation
- Y525/526 phosphorylation in the presence of inhibitor (Western blot) [8]: Y525/526 remained phosphorylated

Molecule: Oc1cccc(Nc2ncc(F)c(Nc3cccc(O)c3)n2)c1 [R112]
- relief of allergic rhinitis symptoms [11]: effective for relieving allergic rhinitis symptoms
